# Test results as given in ChEMBL document CHEMBL3576783, “Synthesis and evaluation of 1,2,4-triazolo[1,5-a]pyrimidines as antibacterial agents against Enterococcus faecium” (J Med Chem, 2015).
# The source made the active and inactive calls. The rule behind the calls is not given here.
# How the values were obtained:
# Enterococcus faecium [1] = test: Antibacterial activity against copper, erythromycin, teracycline-resistant and vancomycin and teicoplanin-sensitive Enterococcus faecium ATCC BAA2127 assessed as bacterial growth inhibition after 16-20 hrs by broth microdilution method; assay type: functional
# Summary of the method: (§1)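 CLSI broth microdilution in cation-adjusted Mueller Hinton II broth, triplicate. Cultures grown to OD600 about 0.60-0.80, diluted 100-fold; final inoculum 5×10^5 CFU/mL. Compounds from 5 mg/mL DMSO stock diluted in medium, final 2% (v/v) DMSO plus 0.25% (v/v) glacial acetic acid. Incubated 35 °C, 16-20 h, then MIC read.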
# Enterococcus faecium [2] = test: Antibacterial activity against vancomycin-susceptible Enterococcus faecium 119-39A assessed as bacterial growth inhibition after 16-20 hrs by broth microdilution method; assay type: functional; summary of the method: as §1
# Enterococcus faecium [3] = test: Antibacterial activity against vancomycin and teicoplanin-resistant Enterococcus faecium ATCC 700221 isolated from human faeces assessed as bacterial growth inhibition after 16-20 hrs by broth microdilution method; assay type: functional; conditions: ATCC 700221, Feces
# Summary of the method: as §1, with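 “Broth” for “CLSI broth”, “broth, run to CLSI method,” for “broth,”, “Cells” for “Cultures”, “~0.60-0.80,” for “about 0.60-0.80,”, “stocks” for “stock”, “°C for” for “°C,”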
# Enterococcus faecium [4] = test: Antibacterial activity against Enterococcus faecium C38 assessed as bacterial growth inhibition after 16-20 hrs by broth microdilution method; assay type: functional; summary of the method: as §1
# Liver = test: Half life in human liver S9 at 10 uM after 60 mins by UPLC analysis; assay type: ADME, subcellular, Liver S9 fraction; conditions: s9, 1 h
# Summary of the method: (§2)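 Pooled human liver S9 (1 mg/mL) with 1 mM NADPH and 10 μM compound in sodium phosphate buffer (0.20 M phosphate, 0.15 M NaCl, pH 7.4), 37 °C for 60 min. Six time points quenched in acetonitrile with internal standard, analysed by UPLC-MRM. Half-life taken from first-order rate constant; CLint scaled with 45 mg protein/g liver and 20 g liver/kg. Run in duplicate.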
# [5] = Apparent intrinsic clearance in human liver S9 at 10 uM after 60 mins by UPLC analysis; assay type: ADME, subcellular, Liver S9 fraction; conditions: read-out: CLH(app); summary of the method: as §2
# Plasma = test: Plasma protein binding in human at 10 uM by rapid equilibrium dialysis method; assay type: ADME, cell-free
# Summary of the method: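 Human plasma centrifuged to clear particulates, spiked with compound to final 10 μM in 0.1% DMSO. Dialysed against 0.1 M sodium phosphate buffer, pH 7.4, at 37 °C overnight with shaking in a rapid equilibrium dialysis device. Buffer and plasma sides extracted with acetonitrile containing internal standard and analysed by UPLC-MRM. Binding calculated as (Cp−Cf)/Cp×100.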
# [6] = Induction of hemolysis in RBC (unknown origin) at 64 ug/ml; conditions: erythrocytes
# Enterococcus faecium [7] = test: Inhibition of peptidoglycan synthesis in Enterococcus faecium NCTC 7171 assessed as decrease in D-[2,3-3H]-alanine incorporation at 8 ug/ml after 120 mins by liquid scintillation counting analysis; assay type: functional, organism-based
# Summary of the method: (§3)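 E. faecium NCTC 7171 grown in brain-heart infusion at 37 °C to early-log phase. Tritiated precursor (1 uCi/mL) added and incubated 5 min; compound then added at 8 μg/mL with DMSO negative control, followed by 2 h growth. Samples taken every 20 min, precipitated in 20% ice-cold TCA, filtered, washed with TCA and ethanol, and scintillation-counted in duplicate. Value reported at 120 min.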
# Enterococcus faecium [8] = test: Inhibition of DNA replication in Enterococcus faecium NCTC 7171 assessed as decrease in [methyl-3H]-thymidine incorporation into DNA at 8 ug/ml after 120 mins by liquid scintillation counting analysis; assay type: functional, organism-based; summary of the method: as §3
# Enterococcus faecium [9] = test: Inhibition of transcription in Enterococcus faecium NCTC 7171 assessed as decrease in [5,6-3H]-uridine incorporation into RNA at 8 ug/ml after 120 mins by liquid scintillation counting analysis; assay type: functional, organism-based; summary of the method: as §3
# Enterococcus faecium [10] = test: Inhibition of translation in Enterococcus faecium NCTC 7171 assessed as decrease in L-[4,5-3H]-leucine incorporation into protein at 8 ug/ml after 120 mins by liquid scintillation counting analysis; assay type: functional, organism-based; summary of the method: as §3
# Escherichia coli = test: Effect on beta-galactosidase reporter gene translation in Escherichia coli S30 extract by transcription/translation assay; assay type: functional
# Enterococcus faecium [11] = test: microbe, parasite or virus in culture; conditions: NCTC 7171
# Enterococcus faecium [12] = test: Antibacterial activity against Enterococcus faecium C9 assessed as bacterial growth inhibition after 16-20 hrs by broth microdilution method; assay type: functional; summary of the method: as §1
# Enterococcus faecium [13] = test: Antibacterial activity against Enterococcus faecium C68 assessed as bacterial growth inhibition after 16-20 hrs by broth microdilution method; assay type: functional; summary of the method: as §1
# Staphylococcus aureus [14] = test: Inhibition of Staphylococcus aureus PBP2a up to 100 ug/ml by BIOCILLIN FL based fluorescence analysis
# Summary of the method: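 Recombinant purified PBP2a (final 2 μM) preincubated with inhibitor in 25 mM Hepes, 1 M NaCl, pH 7.0, 37 °C, 10 min. BOCILLIN FL (final 20 μM) then added for 10 min at 37 °C. Samples boiled in SDS buffer and run on 12% SDS-PAGE. Fluorescent bands scanned and quantified against a no-inhibitor control.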
# BL21-DE3 = test: Inhibition of Enterococcus faecium D63r PBP5fm expressed in Escherichia coli BL21 (DE3) cells up to 100 ug/ml after 10 to 20 mins by BIOCILLIN FL-based fluorescence assay
# Summary of the method: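 Recombinant PBP5fm lacking the signal peptide, expressed in E. coli BL21(DE3) and purified by anion-exchange then chelating chromatography. Enzyme (40 μM) preincubated with inhibitor in 25 mM Hepes, 1 M NaCl, pH 7.0 at 37 °C for 20 min. BOCILLIN FL (30 μM) then added for a further 20 min. Bands resolved on 12% SDS-PAGE and fluorescence quantified against a no-inhibitor control.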
# Staphylococcus aureus [15] = test: Antibacterial activity against Staphylococcus aureus ATCC 29213 assessed as bacterial growth inhibition after 16-20 hrs by broth microdilution method; assay type: functional, organism-based
# Summary of the method: (§4)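 CLSI broth microdilution in cation-adjusted Mueller Hinton II broth, run in triplicate. Cultures grown to OD600 about 0.60-0.80, diluted 100-fold, final inoculum 5×10^5 CFU/mL. Compounds diluted from 5 mg/mL DMSO stocks; final 2% (v/v) DMSO plus 0.25% (v/v) glacial acetic acid. Plates incubated at 35 °C for 16-20 h before reading the MIC.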
# Klebsiella pneumoniae = test: Antibacterial activity against Klebsiella pneumoniae ATCC 700603 assessed as bacterial growth inhibition after 16-20 hrs by broth microdilution method; assay type: functional, organism-based; summary of the method: as §4
# Acinetobacter baumannii = test: Antibacterial activity against Acinetobacter baumannii ATCC 17961 assessed as bacterial growth inhibition after 16-20 hrs by broth microdilution method; assay type: functional, organism-based; summary of the method: as §4
# Pseudomonas aeruginosa = test: Antibacterial activity against Pseudomonas aeruginosa ATCC 27853 assessed as bacterial growth inhibition after 16-20 hrs by broth microdilution method; assay type: functional, organism-based; summary of the method: as §4
# Enterobacter sp. = test: Antibacterial activity against Enterobacter sp. assessed as bacterial growth inhibition after 16-20 hrs by broth microdilution method; assay type: functional, organism-based; summary of the method: as §4
SMILES,MIC (Enterococcus faecium [1]) [µg/mL],MIC (Enterococcus faecium [2]) [µg/mL],MIC (Enterococcus faecium [3]) [µg/mL],MIC (Enterococcus faecium [4]) [µg/mL],t1/2 (Liver) [min],CLint scaled at 10 µM [5] [mL/min/kg],PPB (Plasma) [%],Activity [6] [%],MBC (Enterococcus faecium [11]) [µg/mL],MIC (Enterococcus faecium [11]) [µg/mL],MIC (Enterococcus faecium [12]) [µg/mL],MIC (Enterococcus faecium [13]) [µg/mL],inhibition (Staphylococcus aureus [14]),inhibition (BL21-DE3),further results
CC1=C(C(N)=O)C(c2ccc(N(C)C)cc2)n2nc(SCc3ccccc3)nc2N1 (stereo not given),4,4,4,16,> 60,< 10.4,97.6,2,32,4,–,–,–,–,inhibition (Enterococcus faecium [7]): Active; inhibition (Enterococcus faecium [8]): inactive; inhibition (Enterococcus faecium [9]): inactive; inhibition (Enterococcus faecium [10]): inactive; Activity (Escherichia coli): inactive
CC1=C(C(N)=O)C(c2ccc(N(C)C)cc2)n2nc(SCc3ccc(C#N)cc3)nc2N1 (stereo not given),–,8,8,16,> 60,< 10.4,96.8,1,16,–,4,4,inactive,inactive,–
CC1=C(C(N)=O)C(c2ccc(OC(C)C)cc2)n2nc(SCc3ccccc3)nc2N1 (stereo not given),16,–,8,32,57,10.9,–,< 1,–,4,–,–,–,–,–
CC1=C(C(N)=O)C(c2ccc(C(C)C)cc2)n2nc(SCc3ccccc3)nc2N1 (stereo not given),4,4,–,16,56,11.1,98.7,22,32,8,16,16,inactive,inactive,inhibition (Staphylococcus aureus [15]): inactive; inhibition (Klebsiella pneumoniae): inactive; inhibition (Acinetobacter baumannii): inactive; inhibition (Pseudomonas aeruginosa): inactive; inhibition (Enterobacter sp.): inactive
CN[C@H](CC(C)C)C(=O)N[C@H]1C(=O)N[C@@H](CC(N)=O)C(=O)N[C@H]2C(=O)N[C@H]3C(=O)N[C@H](C(=O)N[C@H](C(=O)O)c4cc(O)cc(O)c4-c4cc3ccc4O)[C@H](O)c3ccc(c(Cl)c3)Oc3cc2cc(c3O[C@@H]2O[C@H](CO)[C@@H](O)[C@H](O)[C@H]2O[C@H]2C[C@](C)(N)[C@H](O)[C@H](C)O2)Oc2ccc(cc2Cl)[C@H]1O [VANCOMYCIN],–,–,16,64,–,–,–,–,–,–,–,64,–,–,–
